# In publication PMC4780725 (Drug Design, Development and Therapy, 2016):
# Legend:
# [1] = test system: SGC-7901 or BGC-823 cells; assay: Clonogenic assay; format: cell-based, human; details: 5 µM, 24 hours treatment, then 7 days in fresh medium
# How it was run: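 SGC-7901 or BGC-823 cells were exposed to test compound (2.5 or 5 µM) or DMSO for 24 h. The medium was then replaced with fresh medium and colonies grew for 7 days before crystal violet staining and photography.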
# [2] = test system: SGC-7901 or BGC-823 cells; assay: Cell cycle analysis by flow cytometry; format: cell-based, human; details: 24 hours
# How it was run: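 Cells in RPMI-1640 with 10% FBS were exposed for 24 h to test compound (5 or 10 µM, or 20 µM for the reference) or DMSO. All cells were collected by trypsinization, PBS-washed, fixed in 75% ethanol for 1 h at −20°C, washed, and stained with PI for 15 min at 4°C in the dark. G0/G1, S and G2/M fractions were measured by FACS, from three separate treatments.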
# [3] = Stability in phosphate buffer by UV-visible absorption spectra; format: physicochemical; details: phosphate buffer pH 7.4, 250 to 600 nm, every 5 minutes for more than 25 minutes
# How it was run: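 Test compound was dissolved and diluted in DMSO, then mixed into phosphate buffer at pH 7.4. Optical density from 250 to 600 nm was recorded every 5 min for more than 25 min.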
# [4] = test system: SGC-7901 and BGC-823 cells; assay: Matrigel invasion assay; format: cell-based, human; details: 24 hours; Da0324 5 or 10 µM, curcumin 10 µM
# How it was run: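 Transwell inserts were coated with Matrigel and air-dried for 2 h at room temperature. Cells at 1×10^6 cells/mL in serum-free RPMI-1640 with compound or DMSO were placed in the upper chamber, with RPMI-1640 plus 10% FBS below, for 24 h at 37°C. Cells on the lower surface were fixed, crystal violet-stained and counted by light microscopy as the mean of three fields, from three separate treatments.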
# GES-1 cells = assay: MTT cell viability assay, GES-1 normal gastric mucosa epithelial cells; format: cell-based; details: Homo sapiens, GES1, 72 h, read-out: IC50 values of compounds on cells, GES-1
# How it was run: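 GES-1 cells were grown in RPMI-1640 with 10% FBS at 37°C and 5% CO2, seeded at ~5,000 cells/well, then exposed for 72 h to 0.096, 0.48, 2.4, 12 and 60 µM compound. MTT was added for 4 h, formazan dissolved in DMSO, and absorbance read at 490 nm. Inhibition was calculated against the DMSO control, and IC50 is the concentration giving 50% inhibition. At least three independent experiments were run.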
# [5] = test system: p65 nuclear translocation in SGC-7901 cells; assay: p65 nuclear translocation, Western blot of nuclear extracts, SGC-7901; format: cell-based, human; details: SGC-7901, pretreatment 60 minutes, TNF-α 1 ng/mL 60 minutes
# How it was run: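 SGC-7901 cells were pretreated for 60 min with test compound (10 or 20 µM), a reference NF-κB inhibitor or DMSO, then stimulated with TNF-α at 1 ng/mL for 60 min. Cells were trypsinized and washed thrice in ice-cold PBS. Cytoplasmic extract came from Buffer A (10 min on ice) plus Buffer B (1 min) and a 16,000× g spin for 5 min; nuclear extract from the pellet in Buffer C for 40 min on ice. Nuclear p65 was normalized to Lamin B and cytoplasmic p65 to GAPDH.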
# [6] = test system: p65 nuclear translocation in BGC-823 cells; assay: p65 nuclear translocation, immunofluorescence, BGC-823; format: cell-based, human; details: BGC-823, 20 µM, 60 minutes before TNF-α
# How it was run: (§1)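 Cells were pretreated 60 min with DMSO, test compound (20 µM) or a reference NF-κB inhibitor (20 µM), then stimulated with TNF-α 1 ng/mL for 60 min. After an ice-cold PBS wash, cells were fixed 10 min at room temperature and blocked 1 h. They were incubated overnight at 4°C with rabbit anti-p65, then anti-rabbit Cy3 for 1 h in the dark, and DAPI for 5 min. Fluorescence microscopy at 20×10; p65 red and nuclei blue in merged images.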
# SGC-7901 cells = assay: MTT cell viability assay, SGC-7901; format: cell-based, human; details: read-out: IC50 values of compounds on cells, SGC-7901, 72 hours, SGC-7901 gastric cancer cells
# How it was run: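 SGC-7901 cells were seeded at ~5,000/well and exposed 72 h to test compound at 0.096, 0.48, 2.4, 12 and 60 µM. MTT was added for 4 h, formazan dissolved in DMSO and absorbance read at 490 nm. Inhibition ratio = (1 − A treated/A DMSO control) × 100%. IC50, the concentration giving 50% inhibition of proliferation, was calculated by curve fitting.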
# [7] = test system: NF-κB activation induced by TNF-α in BGC-823 cells; assay: Western blot of TNF-α-induced NF-κB activation; format: cell-based, human; details: BGC-823, 10 µM, 60 minutes pretreatment, TNF-α 1 ng/mL 15 minutes
# How it was run: (§2)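 SGC-7901 or BGC-823 cells were pretreated 60 min with DMSO, test compound (5, 10 or 20 µM) or a reference NF-κB inhibitor (20 µM), then stimulated with TNF-α 1 ng/mL for 15 min. Whole-cell lysates were cleared at 12,000× g, 4°C, 10 min, and equal protein run on SDS-PAGE. Blots were probed overnight for p-IKK, IκB-α and p-IκB-α, then with HRP secondaries 1 h at 37°C. Densitometry normalised to IKK and GAPDH, respectively.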
# [8] = test system: caspase 3, bcl-2, bax in SGC-7901 cells; assay: Western blot of apoptosis-related proteins, SGC-7901; format: cell-based, human; details: SGC-7901, 10 µM, 24 hours
# How it was run: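 SGC-7901 cells were exposed 24 h to DMSO, test compound (5, 10 or 20 µM) or a reference compound (20 µM). Lysates were cleared at 12,000× g, 4°C, and equal protein separated by SDS-PAGE. Blots were probed overnight for caspase 3, cleaved caspase 3, bax and bcl-2, with GAPDH as loading control. Bands were quantified by densitometry.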
# [9] = test system: p65 nuclear translocation in SGC-7901 cells; assay: p65 nuclear translocation, immunofluorescence, SGC-7901; format: cell-based, human; details: SGC-7901, 20 µM, 1 hour before TNF-α
# How it was run: as §1
# [10] = test system: SGC-7901 or BGC-823 cells; assay: Apoptosis by Annexin-V/PI flow cytometry; format: cell-based, human; details: 10 or 20 µM, 24 hours
# How it was run: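 SGC-7901 or BGC-823 cells in RPMI-1640 with 10% FBS at 37°C, 5% CO2, were treated 24 h with test compound (10 or 20 µM), a reference compound (20 µM) or DMSO. Cells were collected, washed twice in PBS, then stained with Annexin-V for 10 min in the dark and with PI for 5 min, and analysed by FACS. Annexin+/PI− cells were scored early apoptotic and Annexin+/PI+ late apoptotic/dead; three separate treatments.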
# [11] = test system: NF-κB activation induced by TNF-α in SGC-7901 cells; assay: Western blot of TNF-α-induced NF-κB activation; format: cell-based, human; details: SGC-7901, 10 µM, 60 minutes pretreatment, TNF-α 1 ng/mL 15 minutes
# How it was run: as §2
SMILES,Colony formation [1],Cells arrested in the G2/M phase ([2]; 20 µM),Absorption intensity of the spectrum in phosphate buffer (degradation) [3],Invasion through Matrigel [4],IC50 (GES-1 cells),Nuclear p65 after TNF-α stimulation [5],p65 nuclear translocation induced by TNF-α [6],IC50 (SGC-7901 cells),Cells arrested in the G2/M phase ([2]; 10 µM),Expression of p-IKK and p-IκB-α stimulated by TNF-α [7],Caspase 3 level and cleavage [8],p65 red fluorescence in cell nuclei after TNF-α [9],Number of early- and late-period apoptotic cells [10],Phosphorylation of IKK and IκB-α stimulated by TNF-α [11]
"COc1cc(/C=C/C(=O)CC(=O)/C=C/c2ccc(O)c(OC)c2)ccc1O [CUR, curcumin, reference compound]",no significant effects,~ 10%,significantly decreased,could similarly inhibit cell invasion,29.1 ± 3.8 µM,–,–,–,–,–,–,–,–,–
"COc1cccc(/C=C/C(=O)/C=C/c2cccc(OC)c2OC)c1OC [Compound B19, (1E,4E)-1,5-bis(2,3-dimethoxyphenyl)penta-1,4-dien-3-one]",–,–,–,–,3.7 ± 1.9 µM,–,–,–,–,–,–,–,–,–
"Cc1ccc2nc(NCCN)c3ncc(C)n3c2c1 [BMS345541, reference compound]",–,–,–,–,9.8 ± 2.5 µM,did not significantly increase,could inhibit the p65 nuclear translocation,7.8 ± 1.8 µM,–,–,–,–,–,–
"COc1ccc(OC)c(/C=C2\CC/C(=C\c3ccc(O)c(OC)c3)C2=O)c1 [Da0324, (2E,5E)-2-(2,5-dimethoxybenzylidene)-5-(4-hydroxy-3-methoxybenzylidene)cyclopentanone]",No colonies were visible,–,less degraded than curcumin,obviously inhibited the invasion,27.3 ± 8.2 µM,did not significantly increase,could inhibit the p65 nuclear translocation,–,~30%,similarly inhibit the expression of p-IKK and p-IκB-α,significantly reduced caspase 3 and induced its cleavage,the red fluorescence did not increase in the cell nuclei,significantly higher than those of the curcumin-treated cells,significantly inhibit the phosphorylation of IKK and IκB-α
